Experimental data: ChEMBL document CHEMBL1125554, “Studies on pyridonecarboxylic acids. 1. Synthesis and antibacterial evaluation of 7-substituted-6-halo-4-oxo-4H-[1,3]thiazeto[3,2-a]quinoline-3-carboxylic acids” (J Med Chem, 1992)
Converted amounts (≈) assume the structure as drawn.

Tests used:
Escherichia coli = assay: In vitro antibacterial activity against Escherichia coli NIH JC-2; format: functional
Method in brief: (§1)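 MIC (μg/mL) by 2-fold agar dilution on Sensitivity Test agar, following the Japan Society of Chemotherapy MIC Committee method. Inocula were about 10⁶ cfu/mL. Growth was read after 20 h incubation at 37 °C.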

Klebsiella pneumoniae = assay: In vitro antibacterial activity against Klebsiella pneumoniae K-1966; format: functional; method in brief: as §1
Pseudomonas aeruginosa = assay: In vitro antibacterial activity against Pseudomonas aeruginosa E-2; format: functional; method in brief: as §1
Shigella flexneri = assay: In vitro antibacterial activity against Shigella flexneri 2a EW-10; format: functional; method in brief: as §1
Serratia marcescens = assay: In vitro antibacterial activity against Serratia marcescens IFO 3736; format: functional; method in brief: as §1
Staphylococcus aureus = assay: In vitro antibacterial activity against Staphylococcus aureus 209P JC-1; format: functional; method in brief: as §1
Micrococcus luteus = assay: In vitro antibacterial activity against Micrococcus luteus ATCC 9341; format: functional; method in brief: as §1
Mus musculus [1] = species on record: Mus musculus; assay: Compound was evaluated for oral efficacy on systemic infections in mice by Escherichia coli KC-14; format: functional
Method in brief: (§2)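 Male ddY mice (20 ± 2 g), seven per dose group. Challenge was intraperitoneal, 0.5 mL of bacteria suspended in 5% gastric mucin: E. coli KC-14 at 4.3 × 10⁴ cfu/mL or P. aeruginosa E-2 at 2.88 × 10⁵ cfu/mL. Drug was suspended in 0.5% HPC-SL and given orally 2 h (E. coli) or 1 h (P. aeruginosa) after challenge. ED50 was calculated by Probit from 7-day survival.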

Mus musculus [2] = species on record: Mus musculus; assay: Compound was evaluated for oral Pseudomonas aeruginosa E-2; format: functional; method in brief: as §2
[3] = Lethal dose on systemic infections in mice after oral administration; format: toxicity, organism-based; conditions: mouse, in vivo
Method in brief: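 Acute oral toxicity: the suspension was given orally in 0.5% HPC-SL to Slc:SD rats, although the section heading says mice. Males weighed 141-168 g and females 113-127 g, five per group. LD50 was determined by the method of Weil 7 days after dosing.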

[4] = Escherichia coli, read-out: MIC
[5] = Klebsiella pneumoniae, read-out: MIC
[6] = Pseudomonas aeruginosa, read-out: MIC
[7] = Shigella flexneri, read-out: MIC
[8] = Serratia marcescens, IFO 3736, read-out: MIC
[9] = Staphylococcus aureus, read-out: MIC
[10] = Micrococcus luteus, ATCC 9341, read-out: MIC

Compound	MIC (Escherichia coli; [4])	MIC (Klebsiella pneumoniae; [5])	MIC (Pseudomonas aeruginosa; [6])	MIC (Shigella flexneri; [7])	MIC (Serratia marcescens; [8])	MIC (Staphylococcus aureus; [9])	MIC (Micrococcus luteus; [10])	ED50 (Mus musculus [1])	ED50 (Mus musculus [2])	MIC (Escherichia coli)	MIC (Klebsiella pneumoniae)	MIC (Pseudomonas aeruginosa)	MIC (Shigella flexneri)	MIC (Serratia marcescens)	MIC (Staphylococcus aureus)	MIC (Micrococcus luteus)	LD50 [3]
CN1CCN(c2cc3c(cc2F)c(=O)c(C(=O)O)c2n3C(c3ccccc3)S2)CC1 (stereo unspecified)	0.2 µg/mL (≈ 0.47 µM)	0.2 µg/mL (≈ 0.47 µM)	1.56 µg/mL (≈ 3.67 µM)	0.2 µg/mL (≈ 0.47 µM)	0.39 µg/mL (≈ 0.917 µM)	0.39 µg/mL (≈ 0.917 µM)	6.25 µg/mL (≈ 14.7 µM)										
CC1Sc2c(C(=O)O)c(=O)c3cc(F)c(N4CCN(c5ccccc5)CC4)cc3n21 (stereo unspecified)	> 100 µg/mL	> 100 µg/mL	> 100 µg/mL	> 100 µg/mL	> 100 µg/mL	3.13 µg/mL (≈ 7.36 µM)	12.5 µg/mL (≈ 29.4 µM)										
CCN1CCN(c2cc3c(cc2F)c(=O)c(C(=O)O)c2n3C(C)S2)CC1 (stereo unspecified)	0.05 µg/mL (≈ 0.132 µM)	0.05 µg/mL (≈ 0.132 µM)	0.78 µg/mL (≈ 2.07 µM)	0.025 µg/mL (≈ 0.0662 µM)	0.1 µg/mL (≈ 0.265 µM)	0.1 µg/mL (≈ 0.265 µM)	1.56 µg/mL (≈ 4.13 µM)										
CC(=O)N1CCN(c2cc3c(cc2F)c(=O)c(C(=O)O)c2n3C(C)S2)CC1 (stereo unspecified)	0.78 µg/mL (≈ 1.99 µM)	0.39 µg/mL (≈ 0.996 µM)	6.25 µg/mL (≈ 16 µM)	0.39 µg/mL (≈ 0.996 µM)	1.56 µg/mL (≈ 3.99 µM)	0.2 µg/mL (≈ 0.511 µM)	3.13 µg/mL (≈ 8 µM)										
CC1Sc2c(C(=O)O)c(=O)c3cc(F)c(N4CCN(Cc5ccc(N)cc5)CC4)cc3n21 (stereo unspecified)	0.2 µg/mL (≈ 0.44 µM)	0.2 µg/mL (≈ 0.44 µM)	3.13 µg/mL (≈ 6.89 µM)	0.1 µg/mL (≈ 0.22 µM)	1.56 µg/mL (≈ 3.43 µM)	0.05 µg/mL (≈ 0.11 µM)	0.39 µg/mL (≈ 0.858 µM)										
CN1CCN(c2cc3c(cc2F)c(=O)c(C(=O)O)c2n3CS2)CC1	0.0125 µg/mL (≈ 0.0358 µM)	0.025 µg/mL (≈ 0.0716 µM)	0.39 µg/mL (≈ 1.12 µM)	0.006 µg/mL (≈ 0.0172 µM)	0.05 µg/mL (≈ 0.143 µM)	0.05 µg/mL (≈ 0.143 µM)	12.5 µg/mL (≈ 35.8 µM)	1.77 mg/kg	16.4 mg/kg								
CC1Sc2c(C(=O)O)c(=O)c3cc(F)c(N4CCNC(=O)C4)cc3n21 (stereo unspecified)	0.39 µg/mL (≈ 1.07 µM)	0.2 µg/mL (≈ 0.55 µM)	6.25 µg/mL (≈ 17.2 µM)	0.1 µg/mL (≈ 0.275 µM)	3.13 µg/mL (≈ 8.61 µM)	0.39 µg/mL (≈ 1.07 µM)	3.13 µg/mL (≈ 8.61 µM)										
CC(C)N1CCN(c2cc3c(cc2F)c(=O)c(C(=O)O)c2n3C(C)S2)CC1 (stereo unspecified)	0.2 µg/mL (≈ 0.511 µM)	0.025 µg/mL (≈ 0.0639 µM)	1.56 µg/mL (≈ 3.99 µM)	0.025 µg/mL (≈ 0.0639 µM)	0.39 µg/mL (≈ 0.996 µM)	0.05 µg/mL (≈ 0.128 µM)	3.13 µg/mL (≈ 8 µM)										
CC1Sc2c(C(=O)O)c(=O)c3cc(F)c(N4CCCNCC4)cc3n21 (stereo unspecified)	0.2 µg/mL (≈ 0.55 µM)	0.2 µg/mL (≈ 0.55 µM)	3.13 µg/mL (≈ 8.61 µM)	0.1 µg/mL (≈ 0.275 µM)	0.39 µg/mL (≈ 1.07 µM)	0.1 µg/mL (≈ 0.275 µM)	3.13 µg/mL (≈ 8.61 µM)										
CC1Sc2c(C(=O)O)c(=O)c3cc(F)c(N4CCCC4)cc3n21 (stereo unspecified)	0.2 µg/mL (≈ 0.598 µM)	0.1 µg/mL (≈ 0.299 µM)	0.39 µg/mL (≈ 1.17 µM)	0.1 µg/mL (≈ 0.299 µM)	0.78 µg/mL (≈ 2.33 µM)	0.05 µg/mL (≈ 0.15 µM)	0.78 µg/mL (≈ 2.33 µM)										
O=C(O)c1c2n(c3cc(N4CCNCC4)c(Cl)cc3c1=O)CS2	0.39 µg/mL (≈ 1.11 µM)	0.2 µg/mL (≈ 0.568 µM)	6.25 µg/mL (≈ 17.8 µM)	0.1 µg/mL (≈ 0.284 µM)	0.2 µg/mL (≈ 0.568 µM)	0.2 µg/mL (≈ 0.568 µM)	6.25 µg/mL (≈ 17.8 µM)										
CC1Sc2c(C(=O)O)c(=O)c3cc(F)c(N4CCSCC4)cc3n21 (stereo unspecified)	0.2 µg/mL (≈ 0.546 µM)	0.2 µg/mL (≈ 0.546 µM)	0.39 µg/mL (≈ 1.06 µM)	0.1 µg/mL (≈ 0.273 µM)	0.39 µg/mL (≈ 1.06 µM)	0.025 µg/mL (≈ 0.0682 µM)	0.78 µg/mL (≈ 2.13 µM)										
CC1Sc2c(C(=O)O)c(=O)c3cc(F)c(N4CCNCC4)cc3n21 (stereo in doubt; 29a) [ULIFLOXACIN]										0.0125 µg/mL (≈ 0.0358 µM)	0.006 µg/mL (≈ 0.0172 µM)	0.2 µg/mL (≈ 0.572 µM)	0.006 µg/mL (≈ 0.0172 µM)	0.05 µg/mL (≈ 0.143 µM)	0.05 µg/mL (≈ 0.143 µM)	0.78 µg/mL (≈ 2.23 µM)	
CC1Sc2c(C(=O)O)c(=O)c3cc(F)c(N4CCNCC4)cc3n21 (stereo in doubt; 29l) [ULIFLOXACIN]										0.78 µg/mL (≈ 2.23 µM)	0.39 µg/mL (≈ 1.12 µM)	1.56 µg/mL (≈ 4.46 µM)	0.78 µg/mL (≈ 2.23 µM)	3.13 µg/mL (≈ 8.96 µM)	0.2 µg/mL (≈ 0.572 µM)	3.13 µg/mL (≈ 8.96 µM)	
O=C(O)c1cn(C2CC2)c2cc(N3CCNCC3)c(F)cc2c1=O [CIPROFLOXACIN]	0.0125 µg/mL (≈ 0.0377 µM)	0.006 µg/mL (≈ 0.0181 µM)	0.2 µg/mL (≈ 0.604 µM)	0.006 µg/mL (≈ 0.0181 µM)	0.1 µg/mL (≈ 0.302 µM)	0.1 µg/mL (≈ 0.302 µM)	1.56 µg/mL (≈ 4.71 µM)	0.45 mg/kg	9.01 mg/kg								
CC1COc2c(N3CCN(C)CC3)c(F)cc3c(=O)c(C(=O)O)cn1c23 (stereo unspecified) [OFLOXACIN]	0.1 µg/mL (≈ 0.277 µM)	0.025 µg/mL (≈ 0.0692 µM)	1.56 µg/mL (≈ 4.32 µM)	0.1 µg/mL (≈ 0.277 µM)	0.39 µg/mL (≈ 1.08 µM)	0.39 µg/mL (≈ 1.08 µM)	3.13 µg/mL (≈ 8.66 µM)	0.55 mg/kg	23 mg/kg								
Cc1oc(=O)oc1CN1CCN(c2cc3c(cc2F)c(=O)c(C(=O)O)c2n3C(C)S2)CC1 (stereo unspecified) [PRULIFLOXACIN]								0.35 mg/kg	8.02 mg/kg								> 500 mg/kg
